ChEMBL document CHEMBL2062435, “Synthesis and in vitro antibacterial activity of gemifloxacin derivatives containing a substituted benzyloxime moiety” (2012)

Legend:
Assay type in all cases: functional
Escherichia coli [1] = experiment: Antimicrobial activity against extended spectrum beta-lactamases-producing Escherichia coli 10-4 after 18-24 hrs by two-fold serial dilution method
How it was run: (§1)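 Agar-medium twofold serial dilution against Gram-positive and Gram-negative strains; MIC taken as the lowest compound concentration giving complete inhibition of bacterial growth after incubation at 35 °C for 18-24 h.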

Pseudomonas aeruginosa [2] = experiment: Antimicrobial activity against extended spectrum beta-lactamases-producing Pseudomonas aeruginosa 10-9 after 18-24 hrs by two-fold serial dilution method; how it was run: as §1
Pseudomonas aeruginosa [3] = experiment: Antimicrobial activity against extended spectrum beta-lactamases-producing Pseudomonas aeruginosa 10-5 after 18-24 hrs by two-fold serial dilution method; how it was run: as §1
Streptococcus pneumoniae [4] = experiment: Antimicrobial activity against extended spectrum beta-lactamases-producing Streptococcus pneumoniae 10-1 after 18-24 hrs by two-fold serial dilution method; how it was run: as §1
[5] = system: Staphylococcus epidermidis; experiment: Antimicrobial activity against extended spectrum beta-lactamases-producing methicillin-sensitive Staphylococcus epidermidis 10-11 after 18-24 hrs by two-fold serial dilution method; how it was run: as §1
Escherichia coli [6] = experiment: Antimicrobial activity against Escherichia coli 10-2 after 18-24 hrs by two-fold serial dilution method; how it was run: as §1
Pseudomonas aeruginosa [7] = experiment: Antimicrobial activity against extended spectrum beta-lactamases-producing Pseudomonas aeruginosa 10-20 after 18-24 hrs by two-fold serial dilution method; how it was run: as §1
Enterococcus faecalis [8] = experiment: Antimicrobial activity against Enterococcus faecalis 10-7 after 18-24 hrs by two-fold serial dilution method; how it was run: as §1
Enterococcus faecium [9] = experiment: Antimicrobial activity against Enterococcus faecium 10-9 after 18-24 hrs by two-fold serial dilution method; how it was run: as §1
Streptococcus pneumoniae [10] = experiment: Antimicrobial activity against extended spectrum beta-lactamases-producing Streptococcus pneumoniae 10-4 after 18-24 hrs by two-fold serial dilution method; how it was run: as §1
[11] = system: Staphylococcus epidermidis; experiment: Antimicrobial activity against extended spectrum beta-lactamases-producing methicillin-resistant Staphylococcus epidermidis 10-10 after 18-24 hrs by two-fold serial dilution method
How it was run: (§2)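 Agar twofold serial dilution MIC against clinical isolates. MIC was taken as the lowest concentration giving complete inhibition of bacterial growth after incubation at 35 °C for 18-24 h.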

Escherichia coli [12] = experiment: Antimicrobial activity against extended spectrum beta-lactamases-producing Escherichia coli 10-2 after 18-24 hrs by two-fold serial dilution method; how it was run: as §1
Pseudomonas aeruginosa [13] = experiment: Antimicrobial activity against Pseudomonas aeruginosa 10-12 after 18-24 hrs by two-fold serial dilution method; how it was run: as §1
Escherichia coli [14] = experiment: Antimicrobial activity against Escherichia coli ATCC 25922 after 18-24 hrs by two-fold serial dilution method; how it was run: as §1
Pseudomonas aeruginosa [15] = experiment: Antimicrobial activity against extended spectrum beta-lactamases-producing Pseudomonas aeruginosa 10-15 after 18-24 hrs by two-fold serial dilution method; how it was run: as §1
Escherichia coli [16] = experiment: Antimicrobial activity against extended spectrum beta-lactamases-producing Escherichia coli 10-3 after 18-24 hrs by two-fold serial dilution method; how it was run: as §1
Staphylococcus aureus [17] = experiment: Antimicrobial activity against extended spectrum beta-lactamases-producing methicillin-resistant Staphylococcus aureus 10-11 after 18-24 hrs by two-fold serial dilution method; how it was run: as §2
[18] = system: Staphylococcus epidermidis; experiment: Antimicrobial activity against extended spectrum beta-lactamases-producing methicillin-sensitive Staphylococcus epidermidis 10-13 after 18-24 hrs by two-fold serial dilution method; how it was run: as §1
Staphylococcus aureus [19] = experiment: Antimicrobial activity against Staphylococcus aureus ATCC […] after 18-24 hrs by two-fold serial dilution method; how it was run: as §1
Klebsiella pneumoniae [20] = experiment: Antimicrobial activity against Klebsiella pneumoniae 10-4 after 18-24 hrs by two-fold serial dilution method; how it was run: as §1
Escherichia coli [21] = experiment: Antimicrobial activity against Escherichia coli 10-1 after 18-24 hrs by two-fold serial dilution method; how it was run: as §1
Klebsiella pneumoniae [22] = experiment: Antimicrobial activity against extended spectrum beta-lactamases-producing Klebsiella pneumoniae 10-2 after 18-24 hrs by two-fold serial dilution method; how it was run: as §1
Staphylococcus aureus [23] = experiment: Antimicrobial activity against extended spectrum beta-lactamases-producing methicillin-sensitive Staphylococcus aureus 10-14 after 18-24 hrs by two-fold serial dilution method; how it was run: as §1
Staphylococcus aureus [24] = experiment: Antimicrobial activity against extended spectrum beta-lactamases-producing methicillin-sensitive Staphylococcus aureus 10-13 after 18-24 hrs by two-fold serial dilution method; how it was run: as §1
Klebsiella pneumoniae [25] = experiment: Antimicrobial activity against Klebsiella pneumoniae 10-2 after 18-24 hrs by two-fold serial dilution method; how it was run: as §1
[26] = system: Staphylococcus epidermidis; experiment: Antimicrobial activity against extended spectrum beta-lactamases-producing methicillin-sensitive Staphylococcus epidermidis 10-15 after 18-24 hrs by two-fold serial dilution method; how it was run: as §1
Enterococcus faecalis [27] = experiment: Antimicrobial activity against Enterococcus faecalis 10-6 after 18-24 hrs by two-fold serial dilution method; how it was run: as §1
Pseudomonas aeruginosa [28] = experiment: Antimicrobial activity against extended spectrum beta-lactamases-producing Pseudomonas aeruginosa 10-18 after 18-24 hrs by two-fold serial dilution method; how it was run: as §1
Klebsiella pneumoniae [29] = experiment: Antimicrobial activity against extended spectrum beta-lactamases-producing Klebsiella pneumoniae 10-3 after 18-24 hrs by two-fold serial dilution method; how it was run: as §1
Klebsiella pneumoniae [30] = experiment: Antimicrobial activity against Klebsiella pneumoniae 10-3 after 18-24 hrs by two-fold serial dilution method; how it was run: as §1
[31] = system: Staphylococcus epidermidis; experiment: Antimicrobial activity against extended spectrum beta-lactamases-producing methicillin-resistant Staphylococcus epidermidis 10-13 after 18-24 hrs by two-fold serial dilution method; how it was run: as §2
Enterococcus faecium [32] = experiment: Antimicrobial activity against Enterococcus faecium 10-5 after 18-24 hrs by two-fold serial dilution method; how it was run: as §1
Staphylococcus aureus [33] = experiment: Antimicrobial activity against extended spectrum beta-lactamases-producing methicillin-resistant Staphylococcus aureus 10-15 after 18-24 hrs by two-fold serial dilution method; how it was run: as §2
Enterococcus faecalis [34] = experiment: Antimicrobial activity against Enterococcus faecalis 10-5 after 18-24 hrs by two-fold serial dilution method; how it was run: as §1
Escherichia coli [35] = experiment: Antimicrobial activity against Escherichia coli 10-3 after 18-24 hrs by two-fold serial dilution method; how it was run: as §1
Klebsiella pneumoniae [36] = experiment: Antimicrobial activity against extended spectrum beta-lactamases-producing Klebsiella pneumoniae 10-1 after 18-24 hrs by two-fold serial dilution method; how it was run: as §1

Structure (SMILES) | MIC (Escherichia coli [1]) | MIC (Pseudomonas aeruginosa [2]) | MIC (Pseudomonas aeruginosa [3]) | MIC (Streptococcus pneumoniae [4]) | MIC [5] | MIC (Escherichia coli [6]) | MIC (Pseudomonas aeruginosa [7]) | MIC (Enterococcus faecalis [8]) | MIC (Enterococcus faecium [9]) | MIC (Streptococcus pneumoniae [10]) | MIC [11] | MIC (Escherichia coli [12]) | MIC (Pseudomonas aeruginosa [13]) | MIC (Escherichia coli [14]) | MIC (Pseudomonas aeruginosa [15]) | MIC (Escherichia coli [16]) | MIC (Staphylococcus aureus [17]) | MIC [18] | MIC (Staphylococcus aureus [19]) | MIC (Klebsiella pneumoniae [20]) | further results
COc1ccc(CO/N=C2\CN(c3nc4c(cc3F)c(=O)c(C(=O)O)cn4C3CC3)CC2CN)c(OC)c1.CS(=O)(=O)O (racemic) | 0.25 µg/mL | 8 µg/mL | 4 µg/mL | 1 µg/mL | 4 µg/mL | 8 µg/mL | 0.25 µg/mL | 2 µg/mL | 8 µg/mL | 4 µg/mL | 2 µg/mL | > 128 µg/mL | 0.06 µg/mL | 0.125 µg/mL | 8 µg/mL | 32 µg/mL | 1 µg/mL | 1 µg/mL | 0.06 µg/mL | > 128 µg/mL | MIC (Escherichia coli [21]): > 128 µg/mL; MIC (Klebsiella pneumoniae [22]): > 128 µg/mL; MIC (Staphylococcus aureus [23]): 0.06 µg/mL; MIC (Staphylococcus aureus [24]): 1 µg/mL; MIC (Klebsiella pneumoniae [25]): > 128 µg/mL; MIC [26]: 4 µg/mL; MIC (Enterococcus faecalis [27]): 4 µg/mL; MIC (Pseudomonas aeruginosa [28]): 16 µg/mL; MIC (Klebsiella pneumoniae [29]): > 128 µg/mL; MIC (Klebsiella pneumoniae [30]): 8 µg/mL; MIC [31]: 0.5 µg/mL; MIC (Enterococcus faecium [32]): 8 µg/mL; MIC (Staphylococcus aureus [33]): 0.25 µg/mL; MIC (Enterococcus faecalis [34]): 0.5 µg/mL; MIC (Escherichia coli [35]): 16 µg/mL; MIC (Klebsiella pneumoniae [36]): > 128 µg/mL
COc1cc(CO/N=C2\CN(c3nc4c(cc3F)c(=O)c(C(=O)O)cn4C3CC3)CC2CN)cc(OC)c1OC.CS(=O)(=O)O (racemic) | 8 µg/mL | 8 µg/mL | 8 µg/mL | 1 µg/mL | 8 µg/mL | 16 µg/mL | 0.5 µg/mL | 2 µg/mL | 8 µg/mL | 8 µg/mL | 2 µg/mL | > 128 µg/mL | 0.125 µg/mL | 0.5 µg/mL | 8 µg/mL | 16 µg/mL | 2 µg/mL | 2 µg/mL | 0.125 µg/mL | > 128 µg/mL | MIC (Escherichia coli [21]): 128 µg/mL; MIC (Klebsiella pneumoniae [22]): > 128 µg/mL; MIC (Staphylococcus aureus [23]): 0.125 µg/mL; MIC (Staphylococcus aureus [24]): 1 µg/mL; MIC (Klebsiella pneumoniae [25]): > 128 µg/mL; MIC [26]: 8 µg/mL; MIC (Enterococcus faecalis [27]): 4 µg/mL; MIC (Pseudomonas aeruginosa [28]): 4 µg/mL; MIC (Klebsiella pneumoniae [29]): > 128 µg/mL; MIC (Klebsiella pneumoniae [30]): 8 µg/mL; MIC [31]: 0.5 µg/mL; MIC (Enterococcus faecium [32]): 8 µg/mL; MIC (Staphylococcus aureus [33]): 0.25 µg/mL; MIC (Enterococcus faecalis [34]): 1 µg/mL; MIC (Escherichia coli [35]): 16 µg/mL; MIC (Klebsiella pneumoniae [36]): > 128 µg/mL
CS(=O)(=O)O.NCC1CN(c2nc3c(cc2F)c(=O)c(C(=O)O)cn3C2CC2)C/C1=N\OCc1ccc(OCc2ccccc2)cc1 (racemic) | 0.06 µg/mL | 2 µg/mL | 16 µg/mL | 2 µg/mL | 1 µg/mL | 0.25 µg/mL | 16 µg/mL | 16 µg/mL | 32 µg/mL | 8 µg/mL | 4 µg/mL | > 128 µg/mL | 16 µg/mL | 4 µg/mL | 8 µg/mL | > 128 µg/mL | 4 µg/mL | 16 µg/mL | 2 µg/mL | > 128 µg/mL | MIC (Escherichia coli [21]): 0.03 µg/mL; MIC (Klebsiella pneumoniae [22]): > 128 µg/mL; MIC (Staphylococcus aureus [23]): 1 µg/mL; MIC (Staphylococcus aureus [24]): 1 µg/mL; MIC (Klebsiella pneumoniae [25]): 16 µg/mL; MIC [26]: 4 µg/mL; MIC (Enterococcus faecalis [27]): 32 µg/mL; MIC (Pseudomonas aeruginosa [28]): 2 µg/mL; MIC (Klebsiella pneumoniae [29]): 8 µg/mL; MIC (Klebsiella pneumoniae [30]): 2 µg/mL; MIC [31]: 4 µg/mL; MIC (Enterococcus faecium [32]): 32 µg/mL; MIC (Staphylococcus aureus [33]): 8 µg/mL; MIC (Enterococcus faecalis [34]): 8 µg/mL; MIC (Escherichia coli [35]): 0.125 µg/mL; MIC (Klebsiella pneumoniae [36]): > 128 µg/mL
COc1ccc(CO/N=C2\CN(c3nc4c(cc3F)c(=O)c(C(=O)O)cn4C3CC3)CC2CN)cc1OC.CS(=O)(=O)O (racemic) | 2 µg/mL | 8 µg/mL | 2 µg/mL | 0.5 µg/mL | 2 µg/mL | 8 µg/mL | 0.06 µg/mL | 1 µg/mL | 4 µg/mL | 4 µg/mL | 0.5 µg/mL | > 128 µg/mL | 0.03 µg/mL | 0.06 µg/mL | 1 µg/mL | 16 µg/mL | 0.5 µg/mL | 0.5 µg/mL | 0.03 µg/mL | > 128 µg/mL | MIC (Escherichia coli [21]): 16 µg/mL; MIC (Klebsiella pneumoniae [22]): > 128 µg/mL; MIC (Staphylococcus aureus [23]): 0.06 µg/mL; MIC (Staphylococcus aureus [24]): 0.5 µg/mL; MIC (Klebsiella pneumoniae [25]): 128 µg/mL; MIC [26]: 4 µg/mL; MIC (Enterococcus faecalis [27]): 2 µg/mL; MIC (Pseudomonas aeruginosa [28]): 4 µg/mL; MIC (Klebsiella pneumoniae [29]): > 128 µg/mL; MIC (Klebsiella pneumoniae [30]): 4 µg/mL; MIC [31]: 0.25 µg/mL; MIC (Enterococcus faecium [32]): 4 µg/mL; MIC (Staphylococcus aureus [33]): 0.125 µg/mL; MIC (Enterococcus faecalis [34]): 0.5 µg/mL; MIC (Escherichia coli [35]): 16 µg/mL; MIC (Klebsiella pneumoniae [36]): 64 µg/mL
